# Only some compounds are listed: those with a hit (about 3.5% of all), similar ones and a draw of the others.
# HIV Env fusion – inhibitors of HIV Env-mediated cell fusion. HeLa-JRFL Env/CEM21 cell fusion, luciferase. inhibition, % at 12.3 µM. 360,000 tested, 1.1% active. AID 651610;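 active means mean replicate inhibition score of at least 50 and every replicate individually at or above 50; inconclusive means only one of the two criteria met; inactive means mean below 50 and not all replicates reaching 50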;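 further: 0% = plate neutral controls and 100% = maraviroc near 300 nM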
# DENV2 CPE – DENV2-induced cell death inhibition. DENV2-infected cells, cytopathic effect rescue, plate reader. CPE inhibition, % at 9.99 µM. 350,000 tested, 1.7% active. AID 651640; in the data active means CPE inhibition above about 20%, passing the limit was not always enough; inconclusive means no clear call, values can overlap the other calls; tested in BHK-21 cells;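 further: 0% = median of neutral control wells and 100% = median of positive control wells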
# PGC1a acetyl inh – lowers PGC1a acetylation signal in U2OS cells | AlphaScreen anti-acetyl-lysine; with virally co-expressed GCN5 acetyltransferase | AID 651687 | inhibition, % at 15.6 µM | 350,000 tested, 0.17% active;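 active means every replicate shows inhibition of at least 40%; inconclusive means mean inhibition at least 40% but some replicate below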;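 further: 0% = neutral control wells and 100% = positive control wells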
# FN deposition inh – fibronectin deposition inhibition; AH1F fibroblasts, Alexa488-fibronectin deposition fluorescence, overnight; 350,000 tested, 0.086% active; inhibition, % at 12.6 µM;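 active means mean inhibition across replicates of 30% or more, regardless of how many single replicates reach that level; inconclusive means mean under 30% yet at least half of replicates reach 30%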;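 further: positive control wells lacked labelled fibronectin entirely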
#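 Material: AH1F fibroblasts assembling fluorescent fibronectin matrix; amount: 10000 AH1F cells/well; medium: DMEM, 2% serum; reagent: Alexa488-fibronectin, 24 nM final in well; dosing: single compound dose, delivered by pin transfer; incubation: 1 h adhesion, overnight exposure; detection: fluorescence after three HBSS washes, excitation 485 nm, emission 525 nm; measure: fibronectin deposition inhibition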
# Ecoli rRNA inh – selective bacterial rRNA inhibition in E. coli | E. coli WT GFP vs humanized-ribosome RFP mutants, fluorescence, 24 h; active compounds read low; DMSO median 0, no signal -100 | GFP signal change (wild-type ribosome), % (test concentration not listed) | 350,000 tested, 1.6% active;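 active means significant combined selectivity score with lowered wild-type GFP, culture density cut under 30%, mutant RFP and density less affected; inactive means any of these conditions unmet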
# PglD inh – inhibitors of Campylobacter jejuni PglD acetyltransferase. inhibition, % at 12.5 µM. 360,000 tested, 0.098% active. purified PglD enzyme, DTNB colorimetric CoA detection; in the data active means inhibition above about 16%, passing the limit was not always enough; inconclusive means no clear call, values can overlap the other calls
# An asterisk follows results filed as active; ? = inconclusive; / = not tested or not shown; ! = not active in a repeat; [ ] = another dose, or the depositor's remark.
SMILES,HIV Env fusion,DENV2 CPE,PGC1a acetyl inh,FN deposition inh,Ecoli rRNA inh,PglD inh
O=C(C[C@@H]1C[C@H]2c3cc(NS(=O)(=O)c4ccc(F)cc4)ccc3O[C@H]2[C@@H](CO)O1)NCc1cc(F)ccc1F,/,-1.8,-1.4,14.1,2.8,-3.1
CSC(SC)=C(C#N)C(=O)c1ccccc1,-39.2,?,0.4,4.3,-4.2,8.7
O=C(C[C@H]1CC[C@H]2[C@@H](COC[C@@H](O)CN2Cc2ccc(Oc3ccccc3)cc2)O1)N1CCCCC1,/,23.8*,-7.4,-0.7,-52.5,-0.4
Cc1ccc(-c2ccc(CN3C(C(C)C)C(=O)N(Cc4cn(Cc5ccco5)nn4)CCS3(=O)=O)cc2)cc1 (stereo not given),12.6,28.0*,3.0,7.0,/,2.5
O=C(C[C@H]1CC[C@H](NC(=O)CN2CCOCC2)[C@@H](CO)O1)NCc1cccc(F)c1,3.0[16.7 µM],1.5,-4.9,-8.1,-1.2,13.0
Cc1noc(C)c1S(=O)(=O)N(C)C[C@@H]1Oc2ccc(NC(=O)NC(C)C)cc2CC(=O)N([C@H](C)CO)C[C@@H]1C,48.4[16.7 µM],7.0,7.8,/,1.5,3.7
C[C@H](CO)N1C[C@H](C)[C@@H](CN(C)Cc2ccncc2)Oc2ncc(-c3ccc(C#N)cc3)cc2C1=O,-24.9[16.7 µM],16.9,12.2,-9.8,3.2,-1.0
CN(C)C(=O)C[C@H]1C[C@@H]2c3cc(NS(=O)(=O)c4ccc(F)cc4)ccc3O[C@@H]2[C@@H](CO)O1,90.0*[16.7 µM],4.1,-4.3,-19.5,-3.6,-2.1
C[C@@H]1CCCCO[C@H](CN(C)Cc2ccc(Cl)c(Cl)c2)[C@H](C)CN([C@@H](C)CO)C(=O)c2cc(NC(=O)NC3CCCCC3)ccc2O1,4.3[16.7 µM],4.9,/,/,2.2,-0.6
CC(=O)OC(C=C(C)C)C/C(C)=C/COc1c2ccoc2cc2oc(=O)ccc12 (stereo not given),-246.2,-7.1,6.4,4.5,-21.4*,-6.6
O=C(C[C@H]1CC[C@H]2[C@@H](COC[C@@H](O)CN2CC2CCCCC2)O1)NCc1ccc(Cl)cc1,/,4.5,0.6,-0.8,-58.0,0.3
C[C@@H]1CCCCO[C@H](CN(C)Cc2ccc(C(=O)O)cc2)[C@H](C)CN([C@@H](C)CO)C(=O)c2cc(NS(C)(=O)=O)ccc2O1,-2.9[16.7 µM],-7.5,5.1,/,3.9,-1.5
COc1ccccc1NC(=O)Oc1ccc(C(C)=O)cc1,58.6*,/,0.3,-20.8,/,/
COc1ccc(N(CC(=O)Nc2ccc(OC)cc2OC)S(=O)(=O)c2ccccc2)cc1,4.2,1.9,-17.3,22.0,-10.9,/
COC(=O)C1=C(C)NC(C)=C(C(=O)OC)C1/C=C/c1ccccc1,/,-1.3,-11.3,/,-31.6*,-4.5
CCN1[C@@H]2c3ccc(-c4ccccc4)c(=O)n3C[C@@H]2[C@@H](CO)[C@@H]1C(=O)Nc1ccccc1,/,12.9,/,/,-6.8,-1.8
CCOC(=O)c1ccc(NC(=O)CNNC(=O)COc2ccccc2C)cc1,-6.4,-5.9,/,-12.0,-29.2*,-6.0
CC(=O)n1cc([C@@H]2C=C(C(=O)NCc3ccccc3)O[C@H](OCc3ccc(CO)cc3)C2)c2ccccc21,-1.3[16.7 µM],44.6*!,-14.0,-8.1,3.9,2.4
CCC(=O)N1CCCCN2[C@H](CO)[C@@H](c3ccc(-c4ccc(F)cc4)cc3)[C@@H]2C1,/,-11.8,-4.4,/,4.2,-2.5
CC(C)[C@H](NC(=O)OC(C)(C)C)C(=O)NCC1CCC(C(=O)N[C@@H](Cc2ccccc2)C(=O)O)CC1 (stereo not given in full),-1.8,40.0*,10.2,0.5,7.2,-7.3
C[C@H](CO)N1C[C@H](C)[C@@H](CN(C)S(C)(=O)=O)OCCCC[C@H](C)Oc2ccc(NS(=O)(=O)c3ccc(Cl)cc3)cc2C1=O,-13.9[16.7 µM],-5.7,-4.3,-6.1,-1.2,1.6
C[C@@H]1CN([C@H](C)CO)S(=O)(=O)c2ccc(-c3cccc(C#N)c3)cc2O[C@H]1CN(C)C(=O)Nc1cc(F)ccc1F,-9.1[16.7 µM],29.4*!,-3.3,7.5,2.3,1.1
CCC1(c2ccccc2)NC(=O)N(CC(=O)Nc2ccccc2N2CCCCC2)C1=O (stereo not given),-122.3,-6.9,-9.0,/,-14.3,2.5
CO[C@H]1CN(C)C(=O)c2cc(NC(=O)c3ccc4c(c3)OCO4)ccc2OC[C@@H](C)N(CC2CC2)C[C@@H]1C,2.1[16.7 µM],-0.7,0.7,/,0.8,1.5
O=C(c1ccc(-c2ccc([N+](=O)[O-])cc2)o1)N1CCCCC1,-42.1,3.4,-3.6,-7.7,3.0,-2.1
CNC(=S)c1cc(C(C)(C)C)c(O)c(C(C)(C)C)c1,4.5,-3.2,/,3.3,-20.6*,/
CN1C(=O)c2cc(NC(=O)c3cccc(F)c3)ccc2OC[C@@H]2O[C@@H](CC(=O)N3CCc4ccccc4C3)CC[C@@H]21,/,?,-3.9,3.4,-10.0,1.2
